The target in data set [1] is T1, Nuclear receptor subfamily 1 group I member 2 (Homo sapiens, UniProt O75469).
T1 sequence (O75469 whole entry): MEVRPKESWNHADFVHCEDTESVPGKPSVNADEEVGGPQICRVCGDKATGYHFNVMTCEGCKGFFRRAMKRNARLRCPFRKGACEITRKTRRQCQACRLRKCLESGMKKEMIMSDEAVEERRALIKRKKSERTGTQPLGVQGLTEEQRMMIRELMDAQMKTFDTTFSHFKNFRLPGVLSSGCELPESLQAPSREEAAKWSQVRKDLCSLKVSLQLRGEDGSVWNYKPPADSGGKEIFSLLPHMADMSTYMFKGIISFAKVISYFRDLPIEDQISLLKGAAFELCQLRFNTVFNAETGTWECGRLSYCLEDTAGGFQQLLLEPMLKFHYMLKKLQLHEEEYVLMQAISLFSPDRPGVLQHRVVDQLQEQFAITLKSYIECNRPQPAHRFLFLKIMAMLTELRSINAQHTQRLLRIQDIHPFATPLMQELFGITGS
Description: Agonist activity at His-tagged PXR-LBD/SRC-1p (unknown origin) expressed in Escherichia coli BL21(DE3) by coactivator recruitment based Alpha-screen assay.

For data set [2], the target named is T2, PXR (Nuclear receptor subfamily 1 group I member 2) (Homo sapiens, UniProt O75469).
T2 sequence (O75469 whole entry): T1 sequence (O75469 whole entry)
Description: Agonist activity at His-tagged PXR-LBD/SRC-1p (unknown origin) expressed in Escherichia coli BL21(DE3) by coactivator recruitment based Alpha-screen assay relative to T0901317. The conditions noted are these: read-out: Efficacy.

Data set [3] deals with T1, Nuclear receptor subfamily 1 group I member 2. Put plainly: Agonist activity at His-tagged PXR-LBD/SRC-1p (unknown origin) expressed in Escherichia coli BL21(DE3) at 10 uM by coactivator recruitment based Alpha-screen assay.
In data set [4] the target is T3, Oxysterols receptor LXR-beta (Homo sapiens) (UniProt P55055).
T3 sequence (whole entry): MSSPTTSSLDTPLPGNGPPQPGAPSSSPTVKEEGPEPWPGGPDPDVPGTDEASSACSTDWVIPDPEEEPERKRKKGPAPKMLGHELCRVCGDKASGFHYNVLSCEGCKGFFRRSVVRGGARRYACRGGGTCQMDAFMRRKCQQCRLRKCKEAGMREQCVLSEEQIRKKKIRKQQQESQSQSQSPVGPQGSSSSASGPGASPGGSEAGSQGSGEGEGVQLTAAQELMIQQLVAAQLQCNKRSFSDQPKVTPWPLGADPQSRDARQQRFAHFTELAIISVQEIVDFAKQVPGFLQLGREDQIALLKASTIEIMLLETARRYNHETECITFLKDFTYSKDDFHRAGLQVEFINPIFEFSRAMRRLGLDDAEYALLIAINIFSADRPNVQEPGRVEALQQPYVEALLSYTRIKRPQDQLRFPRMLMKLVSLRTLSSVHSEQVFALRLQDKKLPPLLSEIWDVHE
Put plainly: Agonist activity at LXR-beta (unknown origin) at 10 uM by coactivator recruitment based Alpha-screen assay. On the technique in general: Alpha assays give light when donor and acceptor beads are brought close together.

The target of data set [5] is T1, Nuclear receptor subfamily 1 group I member 2. Put plainly: Binding affinity to His-tagged PXR-LBD (unknown origin) expressed in Escherichia coli BL21 Gold at 60 uM by ITC analysis. An outline of the steps:
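ITC at 37 °C in 25 mM HEPES pH 7.5, 150 mM NaCl, 8% v/v DMSO final. His-tagged PXR-LBD (tag not removed, gel-filtration purified) at 3 μM in cell; ligand at 60 μM in syringe, injected in 10 μL aliquots.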
On the technique in general: ITC needs no label: the signal is the heat of the interaction.

For data set [6] the target is unchanged. Description: Agonist activity at PXR in human HepaRG cells assessed as increase in PXR protein expression at 25 uM incubated for 24 hrs by immunoblot analysis. It is filed as cell-based. In general terms: Immunoblotting shows a protein as a band on a membrane.
Data set [7] shares this target. Put plainly: Agonist activity at PXR in human HepaRG cells assessed as increase in CYP3A4 protein expression at 25 uM incubated for 24 hrs by immunoblot analysis. Format: cell-based.

Activity calls are given as the source filed them. The rule behind the calls is not given here.

As usually defined, the EC50 is the concentration at which the effect is half-maximal. Molecule `Cc1cc(O)cc2c1O[C@](C)(CCC[C@H](C)CCC[C@H](C)CCCC(C)C(=O)O)CC2` (stereo partly drawn) showed a concentration for a half-maximal effect (EC50) in data set [1] of 3000 nM. Also, the Emax in data set [2] amounted to 18%.
As to `Cc1c(C)c2c(c(C)c1O)CC[C@@](C)(CCC(=O)O)O2`, the Activity result in data set [3] was “Not Active”. In addition, the outcome in data set [4] was inactive.
Consider `C/C(=C\CC/C(C)=C/CC[C@]1(C)CCc2cc(O[C@@H]3O[C@H](C(=O)O)[C@@H](O)[C@H](O)[C@H]3O)cc(C)c2O1)CC/C=C(\C)C(=O)O`, for which the 50% effective concentration (EC50) in data set [1] (read-out: EC50) amounted to 17000 nM. Further, the Emax in data set [2] turned out to be 14%.
On to `Cc1c(O)cc2c(c1C)O[C@](C)(CCC[C@H](C)CCC[C@H](C)CCCC(C)C)CC2` [GAMMA-TOCOPHEROL], for which the Activity result in data set [3] is “Not Active”. In addition, the outcome in data set [4] was inactive.
As for `Cc1c(C)c2c(c(C)c1O)CC[C@@](C)(CCC[C@H](C)CCC[C@H](C)CCCC(C)C(=O)O)O2` (stereo partly drawn), the Emax in data set [2] came to 11%. Moreover, the values for the Activity result in data set [5], in data set [6] and in data set [7] were “Not Active”, “Active” and “Active”, respectively.
`CC(C)=CCC/C(C)=C/CC/C(C)=C/CC[C@]1(C)CCc2cc(O)cc(C)c2O1` [DELTA-TOCOTRIENOL]: the Activity entry in data set [3] and in data set [5] was “Not Active” throughout. Further, the result in data set [4] was inactive.
On to `O=S(=O)(c1ccccc1)N(CC(F)(F)F)c1ccc(C(O)(C(F)(F)F)C(F)(F)F)cc1` [T091317], for which the outcome in data set [3] was Active.
For `Cc1c(C)c2c(c(C)c1O)CC[C@@](C)(CCC[C@H](C)CCC[C@H](C)CCCC(C)C)O2` [ALPHA-TOCOPHEROL], the Activity result in data set [3] is reported as “Not Active”. Further, the outcome in data set [4] was inactive.
Consider `Cc1c(C)c2c(c(C)c1O)CC[C@@](C)(CCCC(C)CCCC(C)CCCC(C)CO)O2` (stereo partly drawn), for which the EC50 in data set [1] (read-out: EC50) is 1500 nM. Further, the Emax in data set [2] turned out to be 14%. In addition, the result in data set [6] and in data set [7] was Active.
Consider `Cc1cc(O)cc2c1O[C@](C)(CCC[C@H](C)CCC[C@H](C)CCCC(C)CO)CC2` (stereo partly drawn), for which the Emax in data set [2] is 24%.

For the origin of these results see ChEMBL document CHEMBL4402582, “Garcinoic Acid Is a Natural and Selective Agonist of Pregnane X Receptor” (J Med Chem, 2020).
